Screening data: PubChem, several laboratories
bCat nuc transl – modulators of beta-catenin nuclear translocation. nuclear translocation activity, % at 5 µM. HeLa beta-catenin nuclear translocation, immunofluorescence imaging. AID 1665. 190,000 compounds, 0.3% hits;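 active means nuclear translocation activity above 50% at 5 µM, with a well cell count of 50 or more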;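 further: per-cell ratio of nuclear to cytoplasmic median beta-catenin stain intensity; plate controls were DMSO negative control for no effect and GSK-3 inhibitor IX positive control for full effect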
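Read-out: Nuclear/cytoplasmic beta-catenin signal ratio, % activation | Assay system: Human HeLa cell line | Times: 24 h compound exposure at 37°C, 5% CO2 | Signal: Fluorescence imaging of beta-catenin antibody stain plus DAPI | Dosing: 5 µM primary, 0.02–20 µM confirmation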
MT stabilizer – microtubule stabilizers in HeLa cells; HeLa tubulin immunostaining HCS, 24 h; share of cells brighter than vehicle mean+2SD; % tubulin-high responders, % at 10 µM; 200,000 compounds, 0.83% hits; AID 2205;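 active means plate Z-score above 3 for both tubulin-high and condensed-nucleus cell shares, with cell loss under 80%, at 10 µM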;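 further: anti alpha tubulin signal scored within the nucleus-defined area of each cell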
Ba/F3 V617F tox – loss of viability in JAK2V617F-driven Ba/F3 cells | Ba/F3 EpoR-JAK2V617F viability, ATP luminescence | inhibition, % at 5.6 µM | 220,000 compounds, 1.1% hits;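 active means inhibition above the campaign mean plus 3 SD over all tested compounds, cut at about 24% in these data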;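 further: cytokine-independent growth of Ba/F3 cells driven by EpoR plus mutant JAK2; 0% = DMSO-treated cells and 100% = JAK inhibitor I control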
BaF3 parental – counter-screen for JAK2V617F inhibitors: parental Ba/F3 viability inhibitors; AID 1486; 220,000 compounds, 1.1% hits; CellTiter-Glo ATP luminescence; inhibition, % at 5.6 µM;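 active means inhibition above a per-campaign cutoff, the mean inhibition of all tested compounds plus 3 SD, cut at about 27% in these data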;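 further: 0% = DMSO wells and 100% = JAK Inhibitor I control wells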
APP 5UTR inh – APP translation inhibition. SH-SY5Y APP 5'UTR-luciferase reporter, luminescence. inhibition, % at 2 µM. AID 1285. 190,000 compounds, 0.82% hits;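 active means inhibition above a set limit, derived from the sample mean plus 3 SD, cut at about 45% in these data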
IEC-6 cytotox – counter-screen for KLF5 inhibitors: cytotoxicity in IEC-6 cells; 290,000 compounds, 0.78% hits; IEC-6 cytotoxicity, luminescence viability; AID 1825; inhibition, % at 5 µM;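 further: 0% = plate median of test compound wells and 100% = cytotoxic reference compound wells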
IEC-6 cytotox cf – confirmation of cytotoxic compounds in rat IEC-6 intestinal epithelial cells; shares compounds with IEC-6 cytotox; inhibition, % at 5 µM; AID 1907; 1,900 compounds, 63% hits; IEC-6 rat intestinal epithelial viability, luminescence;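 further: 0% = vehicle and 100% = reference cytotoxic drug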
Active calls of the source: *; nt = not tested or not shown. Shown are actives, neighbours in structure and some others; about 2.2% of the full set was active somewhere. Unless noted, no stated cut-off is given here; in the data, active means inhibition above about 22%; inactive means the rest.

SMILES	bCat nuc transl	MT stabilizer	Ba/F3 V617F tox	BaF3 parental	APP 5UTR inh	IEC-6 cytotox	IEC-6 cytotox cf
COc1cccc(CN2C(=O)C3(C(C#N)=C(N)OC4=C3C(=O)CCC4)c3ccccc32)c1 (centres undefined)	-1	5	72*	89*	-9	59*	54*
COc1ccc(C)cc1Nc1c2c(nc3ccccc13)CCC2	nt	nt	nt	nt	nt	88*	55*
NC(=S)N/N=C/c1ccc(C(F)(F)F)cc1	4	4	66*	35*	-1	39*	18
CCCC(=O)Nc1cc(-c2nnc(OC)c3ccccc23)ccc1N1CCCCC1	-3	2	1	-1	-18	9	nt
CN1CCN(C(=O)c2cc(Cl)ccc2NC(=O)c2ccc(Cl)cc2Cl)CC1	nt	nt	nt	nt	nt	0	nt
Cc1ccnc(NC(=O)c2ccccc2NC(=O)c2ccc(Cl)cc2Cl)c1	nt	nt	nt	nt	nt	78*	59*
COc1cccc(C(C)NC(=O)Nc2ccccc2Cl)c1 (centres undefined)	1	5	-3	-1	-17	7	nt
COC(=O)C1=C(C)NC2=C(C(=O)CCC2)C1c1ccsc1 (centres undefined)	-3	2	0	-2	-5	-6	nt
CCOc1cc(C2NC(=S)NC(C)=C2C(=O)Nc2ccc(OC)cc2)ccc1O (centres undefined)	-3	4	-5	1	10	5	nt
COc1ccc(NC(=O)c2c(C)nn(Cc3ccccc3)c2C)cc1S(=O)(=O)N(C)C	nt	nt	nt	nt	nt	-6	nt
CN1/C(=C/c2cccc[n+]2CCO)Sc2ccccc21	nt	nt	nt	nt	nt	3	nt
Cc1ccc(C(C)C)cc1NC(=O)Nc1ccc([N+](=O)[O-])cc1	-1	nt	4	-8	nt	10	nt
COC(=O)c1ccc(C)c(NS(=O)(=O)c2ccc(C)c([N+](=O)[O-])c2)c1	-3	3	1	1	-15	-1	nt
O=C1N(c2cccc(Cl)c2)C(c2ccc(Cl)cc2)N2CCCN12 (centres undefined)	3	3	0	5	0	-1	nt
COc1ccc(CC(=O)Nc2ccc(C(=O)Nc3nccs3)cc2)cc1OC	-2	5	4	0	1	0	nt
COc1ccc(C(=O)c2ccc(Cl)cc2)cc1	-8	1	1	6	-2	8	nt
COc1cc(-c2noc(C)c2C#Cc2ccccn2)cc(OC)c1OC	nt	nt	nt	nt	nt	82*	62*
O=C(c1cc2cc(Cl)ccc2[nH]1)N1CCN(Cc2ccc3c(c2)OCO3)CC1	nt	nt	nt	nt	nt	5	nt
O=C1[C@@H]2Cc3c([nH]c4ccccc34)C(c3ccc([N+](=O)[O-])cc3)N2C(=O)CN1C1CC1 (some centres undefined)	nt	nt	nt	nt	nt	80*	50*
Cc1ccccc1NC(=S)Nc1cccc2cnccc12	1	3	2	6	-11	44*	-1
C=CCn1c(SCC(=O)c2cccs2)nc2sc(C)cc2c1=O	-2	2	-4	-1	2	66*	44*
CC(=O)c1cccc(NC(=S)Nc2cccc3ccccc23)c1	nt	nt	nt	nt	nt	28*	-1
CCOc1ccc(NC(=O)c2cc(OC)nc3ccccc23)cc1	nt	nt	nt	nt	nt	88*	53*
CCCc1cc(=O)oc2cc(C)cc(OCC(=O)Nc3cccnc3)c12	nt	nt	nt	nt	nt	8	nt
COc1ccc(-c2nc3ncccc3o2)cc1NC(=O)c1ccco1	nt	nt	nt	nt	nt	2	nt
Fc1ccc2[nH]c3c(NCc4ccccc4)ncnc3c2c1	nt	nt	nt	nt	nt	33*	30*
CC1CC(OC(=O)CN2CCCCC2)CC(C)(C)C1 (centres undefined)	1	nt	-3	-3	nt	-6	nt
Oc1c(C(Nc2nccs2)c2ccc(C(F)(F)F)cc2)ccc2cccnc12 (centres undefined)	-1	7	60*	54*	66*	44*	62*
O=[N+]([O-])c1ccc(N=Nc2ncc[nH]2)cc1	nt	nt	nt	nt	nt	81*	13
CC(=O)Nc1ccc(S(=O)(=O)N2CCCc3ccccc32)cc1	nt	30	22	20	-11	40*	42*
